In ChEMBL document CHEMBL1140564, “Macrocyclic ureas as potent and selective Chk1 inhibitors: an improved synthesis, kinome profiling, structure-activity relationships, and preliminary pharmacokinetics” (Bioorg Med Chem Lett, 2007):
Calls of active or inactive are those of the source. The rule behind the calls is not given here.

Experiments:
[1] = Inhibition of PKG1A; parameters: species or system Homo sapiens
[2] = Inhibition of PHK lambda 2; parameters: species or system Homo sapiens
[3] = target: Calcium/calmodulin-dependent protein kinase type IV (Homo sapiens, UniProt Q16566); assay: Inhibition of CAMK4
[4] = target: Ribosomal protein S6 kinase alpha-4 (Homo sapiens, UniProt O75676); assay: Inhibition of MSK2
[5] = target: Mitogen-activated protein kinase kinase kinase 9 (Homo sapiens, UniProt P80192); assay: Inhibition of MLK1
[6] = target: Cyclin-dependent kinase 6 (Homo sapiens, UniProt Q00534); assay: Inhibition of CDK6
[7] = target: Cyclin-dependent kinase 9 (Homo sapiens, UniProt P50750); assay: Inhibition of CDK9
[8] = target: Serine/threonine-protein kinase TBK1 (Homo sapiens, UniProt Q9UHD2); assay: Inhibition of TBK1
[9] = Inhibition of PKG1B; parameters: species or system Homo sapiens
HeLa = assay: Cytotoxicity against HeLa cells by MTS assay; type: functional, cell-based; conditions: Homo sapiens
[10] = Inhibition of AUR2; parameters: species or system Homo sapiens
[11] = target: Serine/threonine-protein kinase 31 (Homo sapiens, UniProt Q9BXU1); assay: Inhibition of STK31
[12] = Inhibition of JNK2a2; parameters: species or system Homo sapiens
SRSF protein kinase 3 = SRSF protein kinase 3 (Homo sapiens, UniProt Q9UPE1); assay: Inhibition of MSSK1
[13] = target: Serine/threonine-protein kinase DCLK2 (Homo sapiens, UniProt Q8N568); assay: Inhibition of DCAMKL2
[14] = Cell cycle arrest in H1299 cells by accumulation at G2/M phase by FACS assay; type: functional, cell-based; conditions: Homo sapiens; NCI-H1299
[15] = target: Muscle, skeletal receptor tyrosine-protein kinase (Homo sapiens, UniProt O15146); assay: Inhibition of MUSK
[16] = target: 5'-AMP-activated protein kinase subunit beta-1 (Homo sapiens, UniProt Q9Y478); assay: Inhibition of AMPK
[17] = target: Serine/threonine-protein kinase Sgk1 (Homo sapiens, UniProt O00141); assay: Inhibition of SGK
[18] = target: Serine/threonine-protein kinase Nek3 (Homo sapiens, UniProt P51956); assay: Inhibition of NEK3
[19] = Inhibition of AUR1; parameters: species or system Homo sapiens
[20] = target: Serine/threonine-protein kinase WNK2 (Homo sapiens, UniProt Q9Y3S1); assay: Inhibition of WNK2
[21] = target: NUAK family SNF1-like kinase 1 (Homo sapiens, UniProt O60285); assay: Inhibition of ARK5
[22] = target: Serine/threonine-protein kinase Nek11 (Homo sapiens, UniProt Q8NG66); assay: Inhibition of NEK11
[23] = Inhibition of JNK1a1; parameters: species or system Homo sapiens
[24] = Inhibition of PKA; parameters: species or system Homo sapiens
TAK1/TAB1 = TAK1/TAB1 (Homo sapiens, UniProt O43318); assay: Inhibition of TAK1-TAB1
[25] = target: Cyclin-dependent kinase 7 (Homo sapiens, UniProt P50613); assay: Inhibition of CDK7
NCI-H1299 = assay: Inhibition of doxorubicin-induced cell cycle arrest in H1299 cells at G2/M phase by FACS assay; type: functional, cell-based; conditions: Homo sapiens
Method in brief: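 H1299 cells treated with 500 nM doxorubicin to induce G2/M arrest, with or without inhibitor at various concentrations, up to 10 μM. Cells stained with propidium iodide and DNA content analysed by FACS. EC50 for abrogation of the Dox-induced G2/M checkpoint.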

[26] = Inhibition of CMET; parameters: species or system Homo sapiens
[27] = target: Serine/threonine-protein kinase 33 (Homo sapiens, UniProt Q9BYT3); assay: Inhibition of STK33
Sequence of Serine/threonine-protein kinase 33 (Q9BYT3 whole entry): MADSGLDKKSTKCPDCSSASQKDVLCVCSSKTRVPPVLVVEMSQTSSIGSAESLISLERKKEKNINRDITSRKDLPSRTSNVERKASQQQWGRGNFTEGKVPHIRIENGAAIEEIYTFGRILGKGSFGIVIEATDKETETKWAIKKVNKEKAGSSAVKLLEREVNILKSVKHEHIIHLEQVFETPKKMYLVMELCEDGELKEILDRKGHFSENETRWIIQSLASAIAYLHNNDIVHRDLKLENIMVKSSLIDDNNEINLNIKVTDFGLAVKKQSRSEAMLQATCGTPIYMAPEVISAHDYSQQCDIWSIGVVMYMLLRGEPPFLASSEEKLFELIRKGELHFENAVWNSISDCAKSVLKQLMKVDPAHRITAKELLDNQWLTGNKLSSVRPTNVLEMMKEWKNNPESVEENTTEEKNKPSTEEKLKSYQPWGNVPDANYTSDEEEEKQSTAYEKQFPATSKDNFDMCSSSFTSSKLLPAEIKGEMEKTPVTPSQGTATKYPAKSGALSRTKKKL

Sequence of Serine/threonine-protein kinase WNK2 (Q9Y3S1 whole entry): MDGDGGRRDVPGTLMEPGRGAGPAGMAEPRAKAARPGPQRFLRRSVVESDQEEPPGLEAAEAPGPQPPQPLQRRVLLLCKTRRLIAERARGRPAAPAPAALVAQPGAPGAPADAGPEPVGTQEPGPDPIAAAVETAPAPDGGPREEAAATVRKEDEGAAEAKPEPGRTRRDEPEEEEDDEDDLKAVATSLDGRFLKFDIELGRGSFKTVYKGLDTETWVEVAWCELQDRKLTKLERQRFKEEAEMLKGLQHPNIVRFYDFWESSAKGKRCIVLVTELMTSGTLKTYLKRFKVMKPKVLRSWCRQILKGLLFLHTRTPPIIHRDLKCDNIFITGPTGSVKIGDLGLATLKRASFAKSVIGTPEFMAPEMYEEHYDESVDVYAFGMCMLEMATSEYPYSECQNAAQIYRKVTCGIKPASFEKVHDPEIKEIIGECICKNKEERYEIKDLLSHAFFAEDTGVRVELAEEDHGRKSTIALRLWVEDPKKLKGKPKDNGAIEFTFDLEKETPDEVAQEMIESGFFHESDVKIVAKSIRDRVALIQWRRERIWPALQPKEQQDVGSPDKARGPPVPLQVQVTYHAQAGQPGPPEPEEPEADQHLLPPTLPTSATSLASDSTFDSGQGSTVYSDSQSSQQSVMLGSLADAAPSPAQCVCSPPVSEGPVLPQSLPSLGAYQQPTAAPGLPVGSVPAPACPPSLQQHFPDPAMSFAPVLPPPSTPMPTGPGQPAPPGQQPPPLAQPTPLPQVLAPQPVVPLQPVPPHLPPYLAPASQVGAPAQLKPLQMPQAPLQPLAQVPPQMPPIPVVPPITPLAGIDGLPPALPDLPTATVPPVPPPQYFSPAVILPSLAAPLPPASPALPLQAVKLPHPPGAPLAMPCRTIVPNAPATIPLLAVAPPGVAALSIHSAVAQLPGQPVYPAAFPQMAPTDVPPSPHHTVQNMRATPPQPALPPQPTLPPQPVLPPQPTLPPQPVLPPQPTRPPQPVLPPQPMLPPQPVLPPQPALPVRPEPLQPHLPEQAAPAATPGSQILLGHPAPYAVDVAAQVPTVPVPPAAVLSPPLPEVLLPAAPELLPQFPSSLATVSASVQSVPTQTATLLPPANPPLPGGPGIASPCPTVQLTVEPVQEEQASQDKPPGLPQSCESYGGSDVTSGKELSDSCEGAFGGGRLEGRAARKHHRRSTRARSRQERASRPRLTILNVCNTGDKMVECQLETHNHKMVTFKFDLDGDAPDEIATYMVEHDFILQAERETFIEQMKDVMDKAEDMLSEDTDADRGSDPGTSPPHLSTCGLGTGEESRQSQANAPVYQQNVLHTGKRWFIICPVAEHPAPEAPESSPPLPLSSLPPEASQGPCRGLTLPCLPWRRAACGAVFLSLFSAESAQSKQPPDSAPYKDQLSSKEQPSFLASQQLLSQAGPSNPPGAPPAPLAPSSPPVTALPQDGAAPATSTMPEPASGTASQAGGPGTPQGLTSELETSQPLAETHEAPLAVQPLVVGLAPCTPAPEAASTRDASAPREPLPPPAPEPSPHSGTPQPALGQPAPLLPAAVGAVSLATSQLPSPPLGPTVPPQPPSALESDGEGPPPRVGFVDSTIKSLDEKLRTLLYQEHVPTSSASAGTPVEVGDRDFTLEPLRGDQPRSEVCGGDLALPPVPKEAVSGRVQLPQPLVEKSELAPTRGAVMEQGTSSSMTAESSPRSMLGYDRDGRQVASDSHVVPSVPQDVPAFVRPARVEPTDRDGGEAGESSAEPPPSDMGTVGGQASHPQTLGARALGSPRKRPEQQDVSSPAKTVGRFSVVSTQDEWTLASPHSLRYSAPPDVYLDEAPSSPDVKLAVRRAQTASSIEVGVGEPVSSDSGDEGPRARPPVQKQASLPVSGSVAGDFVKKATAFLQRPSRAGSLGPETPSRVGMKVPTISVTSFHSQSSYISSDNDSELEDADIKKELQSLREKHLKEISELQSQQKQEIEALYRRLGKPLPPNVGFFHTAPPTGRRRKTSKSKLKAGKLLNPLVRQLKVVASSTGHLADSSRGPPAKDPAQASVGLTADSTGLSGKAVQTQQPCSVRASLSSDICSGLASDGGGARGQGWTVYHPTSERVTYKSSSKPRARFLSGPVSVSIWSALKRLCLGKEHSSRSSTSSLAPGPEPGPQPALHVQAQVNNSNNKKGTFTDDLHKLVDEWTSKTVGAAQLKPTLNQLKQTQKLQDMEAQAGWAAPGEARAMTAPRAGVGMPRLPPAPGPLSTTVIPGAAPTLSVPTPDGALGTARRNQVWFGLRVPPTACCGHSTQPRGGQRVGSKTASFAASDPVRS
Sequence of Serine/threonine-protein kinase Nek11 (Q8NG66 whole entry): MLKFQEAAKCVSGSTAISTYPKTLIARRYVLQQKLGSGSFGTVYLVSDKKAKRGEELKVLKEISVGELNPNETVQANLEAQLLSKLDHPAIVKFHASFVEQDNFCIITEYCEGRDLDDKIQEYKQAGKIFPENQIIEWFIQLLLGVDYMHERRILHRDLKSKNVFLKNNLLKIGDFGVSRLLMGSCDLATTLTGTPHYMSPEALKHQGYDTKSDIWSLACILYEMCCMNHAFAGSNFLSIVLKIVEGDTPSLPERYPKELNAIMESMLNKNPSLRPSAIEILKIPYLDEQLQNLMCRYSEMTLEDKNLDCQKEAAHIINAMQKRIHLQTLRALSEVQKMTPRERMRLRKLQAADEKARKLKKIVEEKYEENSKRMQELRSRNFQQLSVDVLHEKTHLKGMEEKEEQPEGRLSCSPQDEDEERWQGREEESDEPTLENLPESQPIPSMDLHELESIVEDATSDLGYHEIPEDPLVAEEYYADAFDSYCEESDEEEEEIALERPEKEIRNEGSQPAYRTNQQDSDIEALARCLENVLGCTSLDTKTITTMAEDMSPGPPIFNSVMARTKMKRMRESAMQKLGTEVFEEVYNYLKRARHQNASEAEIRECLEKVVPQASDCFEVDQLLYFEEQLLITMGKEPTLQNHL
Sequence of Serine/threonine-protein kinase DCLK2 (Q8N568 whole entry): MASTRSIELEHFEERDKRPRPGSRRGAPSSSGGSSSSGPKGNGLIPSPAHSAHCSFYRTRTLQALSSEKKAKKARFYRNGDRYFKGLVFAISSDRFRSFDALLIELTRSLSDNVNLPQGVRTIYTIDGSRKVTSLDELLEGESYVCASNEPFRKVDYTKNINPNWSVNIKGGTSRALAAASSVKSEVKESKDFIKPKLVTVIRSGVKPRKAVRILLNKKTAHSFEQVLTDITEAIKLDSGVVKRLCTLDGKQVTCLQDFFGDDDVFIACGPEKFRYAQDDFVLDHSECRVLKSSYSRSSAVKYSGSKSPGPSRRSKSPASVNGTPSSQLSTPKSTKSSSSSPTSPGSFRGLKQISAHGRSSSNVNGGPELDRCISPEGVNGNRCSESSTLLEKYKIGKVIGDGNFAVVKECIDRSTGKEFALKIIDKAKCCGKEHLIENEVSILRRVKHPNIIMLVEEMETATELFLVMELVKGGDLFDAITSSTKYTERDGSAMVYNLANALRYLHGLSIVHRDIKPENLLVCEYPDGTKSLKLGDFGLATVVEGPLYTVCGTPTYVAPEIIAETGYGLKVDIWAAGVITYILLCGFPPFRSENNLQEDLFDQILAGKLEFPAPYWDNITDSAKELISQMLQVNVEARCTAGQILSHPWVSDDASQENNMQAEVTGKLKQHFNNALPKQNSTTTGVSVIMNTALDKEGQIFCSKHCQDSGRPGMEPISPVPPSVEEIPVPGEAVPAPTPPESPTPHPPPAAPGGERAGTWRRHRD
Sequence of Cyclin-dependent kinase 7 (P50613 whole entry): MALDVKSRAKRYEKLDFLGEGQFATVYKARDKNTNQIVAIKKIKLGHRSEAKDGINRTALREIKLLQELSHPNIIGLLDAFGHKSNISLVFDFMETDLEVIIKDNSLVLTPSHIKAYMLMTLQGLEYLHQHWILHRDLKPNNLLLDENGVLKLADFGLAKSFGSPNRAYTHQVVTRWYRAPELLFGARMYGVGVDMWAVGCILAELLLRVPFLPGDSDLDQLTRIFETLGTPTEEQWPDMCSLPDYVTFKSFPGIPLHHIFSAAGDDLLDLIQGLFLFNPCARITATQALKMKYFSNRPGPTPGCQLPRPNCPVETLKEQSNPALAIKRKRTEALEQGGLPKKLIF
Sequence of Calcium/calmodulin-dependent protein kinase type IV (Q16566 whole entry): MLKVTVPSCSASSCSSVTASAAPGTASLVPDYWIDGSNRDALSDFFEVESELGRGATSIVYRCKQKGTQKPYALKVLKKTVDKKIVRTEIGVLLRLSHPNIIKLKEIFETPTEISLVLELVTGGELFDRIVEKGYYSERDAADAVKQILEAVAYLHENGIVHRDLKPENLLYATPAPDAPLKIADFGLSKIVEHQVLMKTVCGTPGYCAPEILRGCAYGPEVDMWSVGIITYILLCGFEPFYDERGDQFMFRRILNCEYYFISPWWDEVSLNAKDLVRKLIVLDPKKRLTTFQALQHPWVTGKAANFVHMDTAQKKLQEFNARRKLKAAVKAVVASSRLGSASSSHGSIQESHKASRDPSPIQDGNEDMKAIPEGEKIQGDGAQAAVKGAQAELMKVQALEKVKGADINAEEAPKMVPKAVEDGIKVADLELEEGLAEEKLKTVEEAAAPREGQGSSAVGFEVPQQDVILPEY

**Q.** Which Ki [1] does the source give for N#Cc1ncc2nc1OCCCCOc1cc(NCc3cncs3)c(Cl)cc1NC(=O)N2 here?
**A.** > 1780 nM

**Q.** And the Ki [2]?
**A.** > 4900 nM

**Q.** And the Ki [3]?
**A.** > 8570 nM

**Q.** What about the Ki [4] of the same compound?
**A.** 949 nM

**Q.** What about the Ki [5] of the same compound?
**A.** > 1670 nM

**Q.** What about the Ki [6] of the same compound?
**A.** > 1550 nM

**Q.** And the Ki [7]?
**A.** > 1640 nM

**Q.** And the Ki [8]?
**A.** > 1520 nM

**Q.** What about the Ki [9] of the same compound?
**A.** > 1680 nM

**Q.** What about the EC50 (HeLa) of the same compound?
**A.** 59300 nM

**Q.** And the Ki [10]?
**A.** 1910 nM

**Q.** What about the Ki [11] of the same compound?
**A.** > 1440 nM

**Q.** And the Ki [12]?
**A.** > 4120 nM

**Q.** And the Ki (SRSF protein kinase 3)?
**A.** > 1740 nM

**Q.** And the Ki [13]?
**A.** > 9570 nM

**Q.** What about the Activity [14] of the same compound?
**A.** inactive

**Q.** What about the Ki [15] of the same compound?
**A.** > 1650 nM

**Q.** What about the Ki [16] of the same compound?
**A.** 1540 nM

**Q.** And the Ki [17]?
**A.** 8180 nM

**Q.** And the Ki [18]?
**A.** > 1670 nM

**Q.** And the Ki [19]?
**A.** 2020 nM

**Q.** What about the Ki [20] of the same compound?
**A.** > 1520 nM

**Q.** What about the Ki [21] of the same compound?
**A.** > 1500 nM

**Q.** And the Ki [22]?
**A.** > 1550 nM

**Q.** What about the Ki [23] of the same compound?
**A.** > 3060 nM

**Q.** And the Ki [24]?
**A.** > 7500 nM

**Q.** And the Ki (TAK1/TAB1)?
**A.** > 1610 nM

**Q.** And the Ki [25]?
**A.** > 1520 nM

**Q.** What about the Activity (NCI-H1299) of the same compound?
**A.** inactive

**Q.** And the Ki [26]?
**A.** > 2860 nM

**Q.** And the Ki [27]?
**A.** > 1640 nM
